Experimental data from ChEMBL document CHEMBL1133087, “Radioiodinated N-(2-diethylaminoethyl)benzamide derivatives with high melanoma uptake: structure-affinity relationships, metabolic fate, and intracellular localization” (J Med Chem, 2000).

Tests used:
Mus musculus [1] = experiment: Biodistribution was studied by injecting intravenously into C57B1/6 mice bearing subcutaneously transplanted B16 […] after 6 hr.; format: ADME, organism-based; details: in vivo, iv
Mus musculus [2] = experiment: Biodistribution was studied by injecting intravenously into C57B1/6 mice bearing subcutaneously transplanted B16 heart after 6 hr.; format: ADME, organism-based; details: in vivo, iv
Mus musculus [3] = experiment: Biodistribution was studied by injecting intravenously into C57B1/6 mice bearing subcutaneously transplanted B16 lung after 6 hr.; format: ADME, organism-based; details: in vivo, iv
Mus musculus [4] = experiment: Amount of urinary radioactivity collected within 4 hr after iv injection into C57B1/6 mice was analyzed by RP-HPLC.; format: ADME, organism-based, Urine; details: in vivo
Mus musculus [5] = experiment: Biodistribution was studied by injecting intravenously into C57B1/6 mice bearing subcutaneously transplanted B16 blood after 1 hr.; format: ADME, organism-based; details: in vivo, iv
Mus musculus [6] = experiment: Biodistribution was studied by injecting intravenously into C57B1/6 mice bearing subcutaneously transplanted B16 melanoma after 1 hr.; format: ADME, organism-based; details: in vivo, iv
Mus musculus [7] = experiment: Biodistribution was studied by injecting intravenously into C57B1/6 mice bearing subcutaneously transplanted B16 blood after 6 hr.; format: ADME, organism-based; details: in vivo, iv
Mus musculus [8] = experiment: Biodistribution was studied by injecting intravenously into C57B1/6 mice bearing subcutaneously transplanted B16 muscle after 1 hr.; format: ADME, organism-based, Muscle tissue; details: in vivo, iv
Mus musculus [9] = experiment: Biodistribution was studied by injecting intravenously into C57B1/6 mice bearing subcutaneously transplanted B16 heart after 1 hr.; format: ADME, organism-based; details: in vivo, iv
Mus musculus [10] = experiment: Biodistribution was studied by injecting intravenously into C57B1/6 mice bearing subcutaneously transplanted B16 spleen after 1 hr.; format: ADME, organism-based; details: in vivo, iv
Mus musculus [11] = experiment: Biodistribution was studied by injecting intravenously into C57B1/6 mice bearing subcutaneously transplanted B16 lung after 1 hr.; format: ADME, organism-based; details: in vivo, iv
Mus musculus [12] = experiment: Biodistribution was studied by injecting intravenously into C57B1/6 mice bearing subcutaneously transplanted B16 kidney after 1 hr.; format: ADME, organism-based; details: in vivo, iv
Mus musculus [13] = experiment: Biodistribution was studied by injecting intravenously into C57B1/6 mice bearing subcutaneously transplanted B16 brain after 6 hr.; format: ADME, organism-based; details: in vivo, iv
Mus musculus [14] = experiment: Biodistribution was studied by injecting intravenously into C57B1/6 mice bearing subcutaneously transplanted B16 liver after 1 hr.; format: ADME, organism-based; details: in vivo, iv
Mus musculus [15] = experiment: Biodistribution was studied by injecting intravenously into C57B1/6 mice bearing subcutaneously transplanted B16 melanoma after 6 hr.; format: ADME, organism-based; details: in vivo, iv
Mus musculus [16] = experiment: Biodistribution was studied by injecting intravenously into C57B1/6 mice bearing subcutaneously transplanted B16 muscle after 6 hr.; format: ADME, organism-based, Muscle tissue; details: in vivo, iv
[17] = The lipophilicity was measured in an octanol/water system at pH 7.4.; format: physicochemical
In short: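 HPLC-purified no-carrier-added radioiodinated benzamide was added to 0.067 M phosphate buffer at pH 7.4 with an equal volume of 1-octanol. The mixture was vortexed to equilibrium, centrifuged and the phases separated. Each phase was γ-counted, with log P = log(cpm octanol/cpm buffer).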

Mus musculus [18] = experiment: Biodistribution was studied by injecting intravenously into C57B1/6 mice bearing subcutaneously transplanted B16 liver after 6 hr.; format: ADME, organism-based; details: in vivo, iv
Mus musculus [19] = experiment: Biodistribution was studied by injecting intravenously into C57B1/6 mice bearing subcutaneously transplanted B16 kidney after 6 hr.; format: ADME, organism-based; details: in vivo, iv
Mus musculus [20] = experiment: Biodistribution was studied by injecting intravenously into C57B1/6 mice bearing subcutaneously transplanted B16 brain after 1 hr.; format: ADME, organism-based; details: in vivo, iv
Mus musculus [21] = experiment: Biodistribution was studied by injecting intravenously into C57B1/6 mice bearing subcutaneously transplanted B16 melanoma after 24 hr.; format: ADME, organism-based; details: in vivo, iv
Mus musculus [22] = experiment: Biodistribution was studied by injecting intravenously into C57B1/6 mice bearing subcutaneously transplanted B16 muscle after 24 hr.; format: ADME, organism-based, Muscle tissue; details: in vivo, iv
Mus musculus [23] = experiment: Biodistribution was studied by injecting intravenously into C57B1/6 mice bearing subcutaneously transplanted B16 spleen after 24 hr.; format: ADME, organism-based; details: in vivo, iv
Mus musculus [24] = experiment: Biodistribution was studied by injecting intravenously into C57B1/6 mice bearing subcutaneously transplanted B16 heart after 24 hr.; format: ADME, organism-based; details: in vivo, iv
Mus musculus [25] = experiment: Biodistribution was studied by injecting intravenously into C57B1/6 mice bearing subcutaneously transplanted B16 liver after 24 hr.; format: ADME, organism-based; details: in vivo, iv
Mus musculus [26] = experiment: Biodistribution was studied by injecting intravenously into C57B1/6 mice bearing subcutaneously transplanted B16 brain after 24 hr.; format: ADME, organism-based; details: in vivo, iv
Mus musculus [27] = experiment: Biodistribution was studied by injecting intravenously into C57B1/6 mice bearing subcutaneously transplanted B16 lung after 24 hr.; format: ADME, organism-based; details: in vivo, iv
Mus musculus [28] = experiment: Biodistribution was studied by injecting intravenously into C57B1/6 mice bearing subcutaneously transplanted B16 blood after 24 hr; format: ADME, organism-based; details: in vivo, iv
Mus musculus [29] = experiment: Biodistribution was studied by injecting intravenously into C57B1/6 mice bearing subcutaneously transplanted B16 kidney after 24 hr.; format: ADME, organism-based; details: in vivo, iv

Row | SMILES | ID/g (Mus musculus [1]) | ID/g (Mus musculus [2]) | ID/g (Mus musculus [3]) | ID (Mus musculus [4]) | ID/g (Mus musculus [5]) | ID/g (Mus musculus [6]) | ID/g (Mus musculus [7]) | ID/g (Mus musculus [8]) | ID/g (Mus musculus [9]) | ID/g (Mus musculus [10]) | ID/g (Mus musculus [11]) | ID/g (Mus musculus [12]) | ID/g (Mus musculus [13]) | ID/g (Mus musculus [14]) | ID/g (Mus musculus [15]) | ID/g (Mus musculus [16]) | logD [17] | ID/g (Mus musculus [18]) | ID/g (Mus musculus [19]) | ID/g (Mus musculus [20]) | also measured
1 | CCN(CC)CCNC(=O)c1cc(I)ccc1OC | 0.15% | 0.09% | 0.19% | 71% | 0.46% | 7.73% | 0.14% | 0.19% | 0.46% | 2.5% | 1.15% | 1.71% | 0.04% | 0.88% | 6.8% | 0.04% | 1.26 | 0.26% | 0.41% | 0.5% | –
2 | CCN(CC)CCNC(=O)c1cc(Br)c(N)c(I)c1OC | 1.84% | 0.94% | 2.07% | 34% | 2.32% | 16.61% | 1.86% | 0.94% | 1.91% | 5.06% | 3.16% | 4.53% | 0.15% | 11.32% | 16.48% | 0.43% | 1.81 | 9.61% | 2.08% | 0.64% | ID/g (Mus musculus [21]): 8.02%; ID/g (Mus musculus [22]): 0.01%; ID/g (Mus musculus [23]): 0.38%; ID/g (Mus musculus [24]): 0.13%; ID/g (Mus musculus [25]): 4.54%; ID/g (Mus musculus [26]): 0.02%; ID/g (Mus musculus [27]): 0.26%; ID/g (Mus musculus [28]): 0.19%; ID/g (Mus musculus [29]): 0.46%
3 | CCN(CC)CCNC(=O)c1ccc(NC(C)=O)c(I)c1 | 1.39% | 0.58% | 1.82% | – | 6.5% | 6.21% | 1.51% | 1.81% | 3.19% | 5.62% | 7.98% | 6.46% | 0.09% | 4.05% | 1.2% | 0.44% | 1.34 | 0.77% | 1.22% | 0.48% | –
4 | CCN(CC)CCNC(=O)c1cc(I)c(N)cc1OC | 1.57% | 0.45% | 1.06% | – | 1.93% | 4.66% | 0.85% | 0.61% | 1.17% | 2% | 3.12% | 6.89% | 0.08% | 4.92% | 6.92% | 0.28% | 1.62 | 3.43% | 3.95% | 0.18% | –
5 | CCN(CC)CCNC(=O)c1cc(I)c(NC(C)=O)cc1OC | 2.09% | 1.05% | 3.02% | 16% | 3.3% | 21.87% | 2.56% | 1.37% | 2.1% | 6.55% | 5.53% | 5.09% | 0.19% | 8.03% | 23.32% | 0.44% | 1.78 | 9.86% | 1.97% | 0.62% | ID/g (Mus musculus [21]): 16.06%; ID/g (Mus musculus [22]): 0.03%; ID/g (Mus musculus [23]): 0.17%; ID/g (Mus musculus [24]): 0.09%; ID/g (Mus musculus [25]): 3.72%; ID/g (Mus musculus [26]): 0.02%; ID/g (Mus musculus [27]): 0.25%; ID/g (Mus musculus [28]): 0.21%; ID/g (Mus musculus [29]): 0.4%
6 | CCN(CC)CCNC(=O)c1cc(OC)ccc1I | 0.31% | 0.13% | 0.41% | – | 0.9% | 8.06% | 0.33% | 0.38% | 0.63% | 1.26% | 1.41% | 1.81% | 0.02% | 1.23% | 2.32% | 0.08% | 1.16 | 0.23% | 0.17% | 0.15% | –
